These results are taken from ChEMBL document CHEMBL1129988, “4-substituted cubylcarbinylamines: a new class of mechanism-based monoamine oxidase B inactivators” (J Med Chem, 1997).

Substrate in data set [1]: NCC12C3C4C5C3C1C5C42
Description: (§1) Michaelis-Menten constant was determined against mitochondrial Monoamine oxidase B. An outline of the steps: (§2)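 K_m and k_cat against MAO B were obtained by measuring hydrogen peroxide formed over time with the amine as substrate.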

Substrate in data set [2]: NCC12C3C4C1C1C2C3C41C1CC1
Described as §1. The procedure, abridged: as §2

Substrate in data set [3]: NCC12C3C4C1C1C2C3C41c1ccccc1
Described as §1. The procedure, abridged: as §2

B1: Amine oxidase [flavin-containing] B (Bos taurus) (protein)
chain: MSSKCDVVVVGGGISGMAAAKLLHDSGLNVIVLEARDRVGGRTYTLRNQKVKYVDLGGSYVGPTQNHILRLSKELGLETYKVNEVERLIHHTKGKSYPFRGSFPSVWNPITYLDHNNLWRTMDDMGREIPSDAPWKAPLAEQWDLMTMKELLDKICWTESSKQLAILFVNLCVTAEIHEVSALWFLWYVKQCGGTTRIFSTSNGGQERKFVGGSGQVSERIMDLLGDRVKLERPVIHIDQTGENVLVETLNHELYEAKYVISAVPPVLGMKIHFNPPLPMMRNQLITRVPLGSVIKSIVYYKEPFWRNMDYCGSMIIEGEEAPVAYALDDTKPDGSYPAIIGFILAHKARKLARLTKEERLKKLCDLYAKVLGSQEALHPVHYEEKNWCEEQYSGGCYTSYFPPGIMTQYGRVLRQPVGRIYFAGTETATHWSGYMEGAVEAGERAAREILHAMGKIPEDEIWLPEPESVDVPAKPITTTFLQRHLPSVPGLLKLIGLTTIFSATALGFLAHKRGLLVRI
As for B1, the Michaelis-Menten constant (Km) – broadly, the substrate concentration at which the rate is half of its maximum – in data set [1] came to 140 µM; in data set [2], 1540 µM; in data set [3], 1010 µM. Moreover, the kcat (in general, the number of substrate molecules converted per active site and unit of time at saturation) in data set [1] came to 0.0833 s⁻¹; in data set [2], 2.5 s⁻¹; in data set [3], 3.47 s⁻¹. The kcat/Km – broadly, the second-order rate constant that governs catalysis at low substrate concentration – is 600 M⁻¹ s⁻¹ in data set [1], 1670 M⁻¹ s⁻¹ in data set [2] and 3500 M⁻¹ s⁻¹ in data set [3].
